Molecules are shown by their SMILES. Converted amounts (≈) assume the structure as drawn.

DNA topoisomerase 4 subunit B, sequence (P20083 whole entry): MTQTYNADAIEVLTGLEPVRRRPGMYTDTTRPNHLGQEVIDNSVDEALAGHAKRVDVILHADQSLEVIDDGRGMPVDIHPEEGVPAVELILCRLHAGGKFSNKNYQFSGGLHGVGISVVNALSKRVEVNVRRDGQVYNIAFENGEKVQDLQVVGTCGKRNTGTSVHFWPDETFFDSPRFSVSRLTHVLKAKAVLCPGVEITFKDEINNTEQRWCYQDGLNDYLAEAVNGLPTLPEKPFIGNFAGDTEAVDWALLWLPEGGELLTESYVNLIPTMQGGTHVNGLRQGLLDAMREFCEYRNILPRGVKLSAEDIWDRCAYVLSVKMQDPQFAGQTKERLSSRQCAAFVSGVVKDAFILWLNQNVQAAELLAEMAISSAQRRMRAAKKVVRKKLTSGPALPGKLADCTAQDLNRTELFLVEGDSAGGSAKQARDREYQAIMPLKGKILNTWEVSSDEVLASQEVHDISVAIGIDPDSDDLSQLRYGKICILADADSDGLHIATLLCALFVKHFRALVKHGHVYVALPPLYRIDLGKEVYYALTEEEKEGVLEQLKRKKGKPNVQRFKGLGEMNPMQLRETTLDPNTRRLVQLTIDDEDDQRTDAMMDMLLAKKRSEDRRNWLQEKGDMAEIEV

The target of one series is DNA gyrase subunit B (Escherichia coli, UniProt P0AES6). The experiment in a line: Inhibition of Escherichia coli GyrB (1 to 220 residues) expressed in Escherichia coli BL21(DE3).
Conditions: not given
Consider `CCNC(=O)Nc1cc(-c2nc(C(F)(F)F)cs2)c(-c2cc3ncccc3nc2N2CC3CCCC(C2)N3)cn1`, for which the IC50 (as a rule, the concentration needed to halve the response being measured) came to 14 nM.

Compound `CCNC(=O)Nc1cc(-c2nc(C(F)(F)F)cs2)c(-c2cc3ncccc3nc2N2CC3CCC2CN3)cn1` (stereo unspecified) showed an IC50 of 8 nM.

In turn, `CCNC(=O)Nc1cc(-c2nc(C(F)(F)F)cs2)c(-c2cc(-c3n[nH]c(=O)o3)cnc2N2[C@@H]3CC[C@H]2C[C@@H](N)C3)cn1` came in with an IC50 of 4 nM.

`CCNC(=O)Nc1cc(-c2nc(C(F)(F)F)cs2)c(-c2cc3ncccc3nc2N2C3CC2CN(C)C3)cn1` registered an IC50 of 5 nM.

Another series has as its target DNA topoisomerase 4 subunit B (Escherichia coli K-12, UniProt P20083). The series can be described thus: Inhibition of Escherichia coli ParE.
Conditions: not given
With `CCNC(=O)Nc1cc(-c2nc(C(F)(F)F)cs2)c(-c2cc3ncccc3nc2N2CC3CCCC(C2)N3)cn1`, the midpoint of inhibition, the IC50, lay at 25 nM.

As to `CCNC(=O)Nc1cc(-c2nc(C(F)(F)F)cs2)c(-c2cc3ncccc3nc2N2CC3CCC2CN3)cn1` (stereo unspecified), the IC50 is 21 nM.

`CCNC(=O)Nc1cc(-c2nc(C(F)(F)F)cs2)c(-c2cc(-c3n[nH]c(=O)o3)cnc2N2[C@@H]3CC[C@H]2C[C@@H](N)C3)cn1` had an IC50 of 12 nM.

`CCNC(=O)Nc1cc(-c2nc(C(F)(F)F)cs2)c(-c2cc3ncccc3nc2N2C3CC2CN(C)C3)cn1`: it took 200 nM to reach half-maximal inhibition (IC50).

Another series relates to Pseudomonas aeruginosa. The series can be described thus: Antibacterial activity against Pseudomonas aeruginosa PAO1 after 24 hrs by broth microdilution method. It is filed as functional. The conditions noted are these: PAO1, 24 h. In short, it runs like this: (§1)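 Broth microdilution per CLSI. Bacterial suspension adjusted to 1×10^6 CFU/mL in cation-adjusted Mueller–Hinton broth and mixed 1:1 with 2-fold serial compound dilutions. Final DMSO 2.5% v/v. Plates incubated at 35 °C with shaking at 140 rpm for 24 h.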
(In general: Broth dilution looks for growth in wells or tubes with falling amounts of substance.)
For `CCNC(=O)Nc1cc(-c2nc(C(F)(F)F)cs2)c(-c2cc3ncccc3nc2N2CC3CCCC(C2)N3)cn1`, the MIC (usually the lowest concentration found to suppress growth) is greater than 60 µg/mL.

Take `CCNC(=O)Nc1cc(-c2nc(C(F)(F)F)cs2)c(-c2cc3ncccc3nc2N2CC3CCC2CN3)cn1` (stereo unspecified): the MIC was greater than 60 µg/mL.

`CCNC(=O)Nc1cc(-c2nc(C(F)(F)F)cs2)c(-c2cc(-c3n[nH]c(=O)o3)cnc2N2[C@@H]3CC[C@H]2C[C@@H](N)C3)cn1` showed an MIC greater than 50 µg/mL.

For the compound `CCNC(=O)Nc1cc(-c2nc(C(F)(F)F)cs2)c(-c2cc3ncccc3nc2N2C3CC2CN(C)C3)cn1`, the MIC is greater than 60 µg/mL.

Another series has as its system Pseudomonas aeruginosa. The series can be described thus: Antibacterial activity against Pseudomonas aeruginosa harboring MexABCDXY deletion mutant after 24 hrs by broth microdilution method. It is filed as functional.
Conditions: not given
A digest of the protocol: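 Broth microdilution per CLSI. Bacterial suspensions adjusted to 1×10^6 CFU/mL in cation-adjusted Mueller–Hinton broth, mixed 1:1 with 2-fold serial compound dilutions (final DMSO 2.5% v/v). Incubation 35 °C, 140 rpm, 24 h.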
For `CCNC(=O)Nc1cc(-c2nc(C(F)(F)F)cs2)c(-c2cc3ncccc3nc2N2CC3CCCC(C2)N3)cn1`, the MIC stood at 0.55 µg/mL (≈ 0.967 µM).

Consider `CCNC(=O)Nc1cc(-c2nc(C(F)(F)F)cs2)c(-c2cc3ncccc3nc2N2CC3CCC2CN3)cn1` (stereo unspecified), for which the MIC stood at 0.55 µg/mL (≈ 0.992 µM).

`CCNC(=O)Nc1cc(-c2nc(C(F)(F)F)cs2)c(-c2cc(-c3n[nH]c(=O)o3)cnc2N2[C@@H]3CC[C@H]2C[C@@H](N)C3)cn1` came in with an MIC of 0.6 µg/mL (≈ 0.997 µM).

As for `CCNC(=O)Nc1cc(-c2nc(C(F)(F)F)cs2)c(-c2cc3ncccc3nc2N2C3CC2CN(C)C3)cn1`, the MIC was 1.1 µg/mL (≈ 1.98 µM).

Another series relates to Escherichia coli. The experiment in a line: Antibacterial activity against Escherichia coli after 24 hrs by broth microdilution method. It is filed as functional.
Conditions: not given
In short, it runs like this:
as §1
In the case of `CCNC(=O)Nc1cc(-c2nc(C(F)(F)F)cs2)c(-c2cc3ncccc3nc2N2CC3CCCC(C2)N3)cn1`, it took 9.09 µg/mL (≈ 16 µM) to inhibit growth (MIC).

Take `CCNC(=O)Nc1cc(-c2nc(C(F)(F)F)cs2)c(-c2cc3ncccc3nc2N2CC3CCC2CN3)cn1` (stereo unspecified): the MIC amounted to 8.87 µg/mL (≈ 16 µM).

In the case of `CCNC(=O)Nc1cc(-c2nc(C(F)(F)F)cs2)c(-c2cc(-c3n[nH]c(=O)o3)cnc2N2[C@@H]3CC[C@H]2C[C@@H](N)C3)cn1`, the minimum inhibitory concentration (MIC) was greater than 50 µg/mL.

Take `CCNC(=O)Nc1cc(-c2nc(C(F)(F)F)cs2)c(-c2cc3ncccc3nc2N2C3CC2CN(C)C3)cn1`: the lowest concentration to inhibit growth (MIC) was 17.2 µg/mL (≈ 31 µM).

The next series concerns Escherichia coli. The experiment in a line: Antibacterial activity against tolC deficient Escherichia coli after 24 hrs by broth microdilution method. Type of series: functional.
Conditions: not given
A digest of the protocol: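 Broth microdilution per CLSI guidelines. Inoculum adjusted to 1×10^6 CFU/mL in cation-adjusted Mueller–Hinton broth, added 1:1 to 2-fold serial compound dilutions; final DMSO 2.5% v/v. Plates incubated 35 °C, 140 rpm, 24 h.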
Consider `CCNC(=O)Nc1cc(-c2nc(C(F)(F)F)cs2)c(-c2cc3ncccc3nc2N2CC3CCCC(C2)N3)cn1`, for which the lowest concentration to inhibit growth (MIC) was 0.28 µg/mL (≈ 0.492 µM).

In turn, `CCNC(=O)Nc1cc(-c2nc(C(F)(F)F)cs2)c(-c2cc3ncccc3nc2N2CC3CCC2CN3)cn1` (stereo unspecified) gave an MIC of 1.1 µg/mL (≈ 1.98 µM).

Take `CCNC(=O)Nc1cc(-c2nc(C(F)(F)F)cs2)c(-c2cc(-c3n[nH]c(=O)o3)cnc2N2[C@@H]3CC[C@H]2C[C@@H](N)C3)cn1`: 4.8 µg/mL (≈ 7.98 µM) was the least that counted as inhibitory (MIC).

In the case of `CCNC(=O)Nc1cc(-c2nc(C(F)(F)F)cs2)c(-c2cc3ncccc3nc2N2C3CC2CN(C)C3)cn1`, the MIC amounted to 2.21 µg/mL (≈ 3.98 µM).

Test system in another series: not listed separately
The series can be described thus: Dissociation constant, acidic pKa of compound by pH metric method. It is filed as physicochemical.
Conditions: not given
In short, it runs like this:
(§2)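 Potentiometric (pH-metric) titration on an automated titrator, Gold Standard pH metric assay, run in triplicate.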
For the compound `CCNC(=O)Nc1cc(-c2nc(C(F)(F)F)cs2)c(-c2cc(-c3n[nH]c(=O)o3)cnc2N2[C@@H]3CC[C@H]2C[C@@H](N)C3)cn1`, the pKa (usually the negative logarithm of the acid dissociation constant) was determined as 6.8.

Test system in the next series: not listed separately
The experiment in a line: Dissociation constant, basic pKa of compound by pH metric method. Type of series: physicochemical.
Conditions: not given
In short, it runs like this:
as §2
On to `CCNC(=O)Nc1cc(-c2nc(C(F)(F)F)cs2)c(-c2cc(-c3n[nH]c(=O)o3)cnc2N2[C@@H]3CC[C@H]2C[C@@H](N)C3)cn1`, for which the pKa turned out to be 9.5.

Test system in a further series: not listed separately
The experiment in a line: Dissociation constant, pKa of compound by pH metric method.
Conditions: not given
Type of series: physicochemical. A digest of the protocol: as §2
In turn, `CCNC(=O)Nc1cc(-c2nc(C(F)(F)F)cs2)c(-c2cc3ncccc3nc2N2CC3CCCC(C2)N3)cn1` yielded a pKa of 9.2.

As for `CCNC(=O)Nc1cc(-c2nc(C(F)(F)F)cs2)c(-c2cc3ncccc3nc2N2CC3CCC2CN3)cn1` (stereo unspecified), the pKa is 9.2.

For the compound `CCNC(=O)Nc1cc(-c2nc(C(F)(F)F)cs2)c(-c2cc3ncccc3nc2N2C3CC2CN(C)C3)cn1`, the pKa was 7.6.

Test system in another series: not listed separately
The experiment in a line: Growth inhibition of human A549 cells. Type of series: cell-based.
Conditions: not given
`CCNC(=O)Nc1cc(-c2nc(C(F)(F)F)cs2)c(-c2cc3ncccc3nc2N2CC3CCCC(C2)N3)cn1`: the GI50 (in general, the concentration giving 50% growth inhibition) was greater than 50000 nM.

`CCNC(=O)Nc1cc(-c2nc(C(F)(F)F)cs2)c(-c2cc3ncccc3nc2N2C3CC2CN(C)C3)cn1` registered a GI50 greater than 50000 nM.

(Values after ChEMBL document CHEMBL4270612, “Discovery of dual GyrB/ParE inhibitors active against Gram-negative bacteria” (Eur J Med Chem, 2018).)
